This is an account of results in PMC12034843 (Drug Design, Development and Therapy, 2025).

Data set [1] is described as follows: In vitro release from exosome-SPION. It counts as physicochemical. As to conditions: PBS, 37 °C, fitted with OriginPro 2021. In outline: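 Test peptide loaded in SPION-decorated exosomes was placed in a dialysis bag (MWCO 80 kD) and incubated at 37 °C in PBS. Samples were withdrawn at selected intervals and peptide was quantified by reverse-phase HPLC on a C18 column. Percent release was calculated as (concentration in PBS × PBS volume) / (concentration in mother liquor × mother liquor volume) × 100%.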

Data set [2] concerns MIN-6 cells. Kind of data set: Insulin secretion of MIN-6 cells. It counts as cell-based. As to conditions: 100 nmol/L, 1 h, 8.3 mmol/L GLC and 0.8 mmol/L palmitic acid, MF density 1 T for /MF groups, n = 6.
Data set [3] is described as follows: Pharmacokinetic study after tail vein injection. In kind it is in vivo. The note with it: Kunming mice, 5 mg/kg, HPLC, n = 6. In outline: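 Kunming mice ([…], 18–22 g) were randomised into groups of six and given 5 mg/kg by tail-vein injection, either as free peptide or as the peptide-equivalent dose in exosome-SPION form. At intervals, 20 μL of tail-vein blood was taken with heparinised micropipettes and mixed into 1 mL PBS. Samples were centrifuged at 10,000 rpm for 10 min, and peptide in the supernatant was quantified by C18 HPLC.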

Ends that are not written are not given here.

Take “HSDAVFTDNYTRLRKQVAAKKYLQSIKNKRY-NH2 (C-terminus assumed) [BAY 55-9837]”: in data set [1], the “first-order fitted release equation y = a × (1 – exp(−b × x)): a” value turned out to be 53.92. Further, in data set [2], the “insulin secretion compared to the model group” value is recorded as “significantly enhance insulin secretion”. Moreover, the “time after injection at which it could not be detected in plasma” value in data set [3] was determined as 110 min.
